Measurements collected from several papers.
Target: Tyrosine-protein kinase Mer (MERTK, Homo sapiens, UniProt Q12866)
One construct used (Q12866 21-999): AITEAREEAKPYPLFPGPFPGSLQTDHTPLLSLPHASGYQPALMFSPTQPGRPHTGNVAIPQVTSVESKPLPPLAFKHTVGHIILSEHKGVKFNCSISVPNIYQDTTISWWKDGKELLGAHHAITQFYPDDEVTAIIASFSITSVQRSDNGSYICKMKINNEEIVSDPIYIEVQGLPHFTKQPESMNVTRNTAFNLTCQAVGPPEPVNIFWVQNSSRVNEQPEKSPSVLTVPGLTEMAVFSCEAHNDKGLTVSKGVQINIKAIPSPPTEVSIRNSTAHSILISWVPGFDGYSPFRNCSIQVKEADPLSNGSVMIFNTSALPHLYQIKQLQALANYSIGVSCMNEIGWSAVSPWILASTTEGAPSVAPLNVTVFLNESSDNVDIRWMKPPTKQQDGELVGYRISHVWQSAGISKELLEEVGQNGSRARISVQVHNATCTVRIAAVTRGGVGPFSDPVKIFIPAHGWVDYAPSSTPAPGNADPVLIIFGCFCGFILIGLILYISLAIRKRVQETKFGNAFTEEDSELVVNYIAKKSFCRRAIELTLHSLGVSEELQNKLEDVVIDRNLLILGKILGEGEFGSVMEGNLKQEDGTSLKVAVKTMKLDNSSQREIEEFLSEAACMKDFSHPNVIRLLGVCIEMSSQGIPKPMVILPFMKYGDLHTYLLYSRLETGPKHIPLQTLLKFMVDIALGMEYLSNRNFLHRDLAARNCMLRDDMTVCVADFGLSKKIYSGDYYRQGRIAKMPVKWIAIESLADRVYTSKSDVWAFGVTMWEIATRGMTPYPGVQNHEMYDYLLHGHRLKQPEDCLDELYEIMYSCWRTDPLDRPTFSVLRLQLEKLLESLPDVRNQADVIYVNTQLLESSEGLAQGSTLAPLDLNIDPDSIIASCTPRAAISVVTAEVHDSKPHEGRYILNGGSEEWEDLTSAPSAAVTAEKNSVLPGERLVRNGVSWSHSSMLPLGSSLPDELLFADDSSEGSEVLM

SMILES	read-out	method	concentration	remaining binding [%]
C=CC(=O)N1CCC(C(=O)NCC(=O)N2CCN(c3nc(-c4cnc(N)nc4C(F)F)nc(N4CCOCC4)n3)CC2)CC1	binding	competition with immobilised ligand	1 µM	94
CN(CCCC(F)(F)F)c1nccc(-c2cnn3ncccc23)n1	binding		1 µM	100
C[C@@]1(Cc2ccc(C#N)cc2)C(=O)N(c2cc(Cl)cc(Cl)c2)c2ncc(C(=O)NC3(c4nc(C5CCC5)no4)CC3)n21	cell-free assay	competition with immobilised ligand	1 µM	100
O=C(c1ccc(Nc2nccc(-c3cc4ccccc4s3)n2)cc1)N1CCC(N2CCCC2)CC1	binding	competition with immobilised ligand	1 µM	42
Nc1ncc2c(n1)-c1c([nH]c3ccc(C#CC4CC4)cc13)CCCC2	binding	competition with immobilised ligand	1 µM	100
COc1cnc(Nc2cccc(S(N)(=O)=O)c2)nc1N1CCN(c2ccccc2)CC1	binding	competition with immobilised ligand	1 µM	65
F[C@@H]1CCN(c2nccc(-c3cnn4ncccc34)n2)C1	binding		1 µM	100
FC(F)(F)Oc1cccc(-c2cnc3ccc(-c4ccncc4)nn23)c1	cell-free assay	competition with immobilised ligand	5 µM	100
CNC(=O)[C@@H]1CC[C@@H](n2c(-c3ccc4cnccc4c3)nc3ccc(C(=O)NCc4cccc(C(N)=O)c4)cc32)C1	binding	competition with immobilised ligand	1 µM	100
C[C@H]1CCN(c2nccc(-c3cnn4ncccc34)n2)C1	binding		1 µM	94
O=C(c1ccc(Nc2ncc(Cl)c(-c3ccc(Cl)s3)n2)cc1)N1CCC(N2CCCC2)CC1	binding	competition with immobilised ligand	1 µM	4.3
CC(=O)N1CCC(c2ccc(C(=O)NC(=N)N)cc2C(F)(F)F)CC1	cell-free assay	competition with immobilised ligand	1 µM	81
CN(c1nccc(-c2cnn3ncccc23)n1)C1CC1	binding		1 µM	100
FC(F)(F)c1ccc2c(c1)nc(-c1cccnc1)n2C1CC1	cell-free assay	competition with immobilised ligand	1 µM	79
O=C(Nc1c[nH]nc1C(=O)NC1CCNCC1)c1cc(F)cc(F)c1	binding	competition with immobilised ligand	1 µM	100
CCc1ccccc1C(=O)Nc1n[nH]c2c(C)c(F)c(C3C(C#N)=C(C)N(C)C(C)=C3C#N)cc12	cell-free assay	competition with immobilised ligand	1 µM	80
O=C(NCCCN1CCOCC1)c1ccc(Nc2nccc(-c3cc4ccccc4s3)n2)cc1	binding	competition with immobilised ligand	1 µM	45
CN(C)c1nccc(-c2cnn3ncccc23)n1	binding		1 µM	87
CS(=O)(=O)c1cc(C2(NC(=O)c3cncc4c3cnn4-c3ccc(F)cc3)CC2)ccn1	cell-free assay	competition with immobilised ligand	1 µM	100
CC1CCCN1c1nccc(-c2cnn3ncccc23)n1 (stereo not drawn)	binding		1 µM	98
CN(C)c1ncnc(-c2ccc3nc(Nc4cc(CN5CCN(C(=O)CC(F)(F)F)CC5)ccn4)[nH]c3c2)c1Cl	cell-free assay	competition with immobilised ligand	1 µM	87
